Changes are numbered by the printed parent chain. pEC50, pIC50: −log10 of the molar value.
Key:
LAPC-4 xenografts = test: LAPC-4 prostate cancer xenograft anti-tumor efficacy; format: in vivo, male SCID mice; conditions: for efficacy of oral dosing (in words): first study, 0.15 mmol/kg o.d. p.o. up to day 24
[1] = tested on: AR protein in LAPC-4 tumors; test: AR protein levels in excised LAPC-4 tumors, western blot; format: in vivo, male SCID mice
[2] = tested on: prostate, seminal vesicles, and the testes; test: Urogenital tissue weights in LAPC-4 xenograft mice; format: in vivo, male SCID mice; conditions: 31 days, 0.15 mmol/kg; 3 and 5 s.c. b.i.d., 4 and 5-acetate p.o.
Summary of the method: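 Male SCID mice, 4–6 weeks old, housed pathogen-free with food and water ad libitum. LAPC-4 cells were scraped into DPBS, pelleted and resuspended in Matrigel (10 mg/ml) at 2.0 × 10^7 cells/mL before inoculation. Vehicle was 0.3% HPC; test compounds were given at 0.15 mmol/kg. After 31 days of treatment, prostate, seminal vesicles and testes were excised and weighed and compared with vehicle controls.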

human CYP17 = human CYP17 (Homo sapiens, UniProt P05093); test: Acetic acid releasing assay for CYP17 activity in 293T-CYP17 cells; format: cell-based; conditions: read-out: CYP17 IC50, each in duplicate
[3] = biological target: T1, wild-type AR (in LAPC-4 cells) (Homo sapiens, UniProt P10275); format: binding
T1 sequence (P10275 1-920): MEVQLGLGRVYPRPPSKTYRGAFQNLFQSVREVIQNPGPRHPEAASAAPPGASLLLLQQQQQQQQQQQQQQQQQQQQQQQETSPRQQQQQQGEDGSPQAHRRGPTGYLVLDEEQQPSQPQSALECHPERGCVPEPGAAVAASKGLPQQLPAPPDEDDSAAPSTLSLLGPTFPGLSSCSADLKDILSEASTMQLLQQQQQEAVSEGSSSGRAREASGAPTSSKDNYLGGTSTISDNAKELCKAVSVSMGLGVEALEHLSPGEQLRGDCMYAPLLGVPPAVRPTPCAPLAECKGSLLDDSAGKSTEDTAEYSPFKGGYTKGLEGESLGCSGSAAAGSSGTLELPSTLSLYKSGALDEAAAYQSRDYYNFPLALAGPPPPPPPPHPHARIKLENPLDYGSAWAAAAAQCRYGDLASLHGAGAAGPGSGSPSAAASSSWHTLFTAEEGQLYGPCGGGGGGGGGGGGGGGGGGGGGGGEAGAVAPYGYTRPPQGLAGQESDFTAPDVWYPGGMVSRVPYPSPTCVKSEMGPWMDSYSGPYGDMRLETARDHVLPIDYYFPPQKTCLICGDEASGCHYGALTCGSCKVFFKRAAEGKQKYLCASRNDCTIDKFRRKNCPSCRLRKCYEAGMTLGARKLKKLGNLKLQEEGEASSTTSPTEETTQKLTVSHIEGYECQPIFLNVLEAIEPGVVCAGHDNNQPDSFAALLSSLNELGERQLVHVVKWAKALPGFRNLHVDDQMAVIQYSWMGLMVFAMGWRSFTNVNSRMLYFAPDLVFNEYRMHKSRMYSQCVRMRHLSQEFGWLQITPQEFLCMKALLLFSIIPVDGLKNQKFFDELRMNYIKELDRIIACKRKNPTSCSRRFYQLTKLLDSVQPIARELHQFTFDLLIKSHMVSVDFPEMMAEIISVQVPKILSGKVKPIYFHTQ

[4] = biological target: T2, mutant T877A AR (in LNCaP cells) (Homo sapiens, UniProt P10275, T878A); format: binding
T2 sequence (P10275 1-920 T878A): T1 sequence (P10275 1-920) with T878A

LNCaP cells = test: Cell proliferation / viability XTT assay, LNCaP; format: cell-based; conditions: Homo sapiens; for GI50: read-out: Cell growth inhibition GI50 LNCaP; for pIC50: read-out: IC50 in DHT stimulated LNCaP cells; for inhibition at 10 µM: read-out: inhibition of LNCaP proliferation
LAPC-4 cells = test: Cell proliferation / viability XTT assay, LAPC-4; format: cell-based; conditions: Homo sapiens; for GI50: LAPC4, read-out: Cell growth inhibition GI50 LAPC-4; for pIC50: LAPC4, read-out: IC50 in DHT stimulated LAPC4 proliferation
Summary of the method: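 Cells moved to steroid-free medium (phenol red-free RPMI, 5% dextran-coated charcoal-treated serum, 1% penicillin/streptomycin) 3 days before plating at 1.5 × 10^4 cells/well. After 24 h attachment, they were given steroid-free medium with ethanol vehicle, androgens and/or test compound, changed every three days. Viability was read by XTT absorbance on day 7. Each result is the average of at least three wells.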

[5] = tested on: androgen-induced AR transcription; test: Transcriptional activation luciferase assay; format: cell-based, human; conditions: LNCaP, ARR-2 reporter, with or without DHT
Summary of the method: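 LNCaP cells were kept steroid-free for 3 days, plated at 1 × 10^5 cells/well, then co-transfected with ARR2-Luc and Renilla pRL-null using Lipofectamine 2000. After 24 h at 37 °C, cells in serum-free phenol red-free RPMI were treated in triplicate with DHT, ethanol vehicle and/or test compound for 18 h. A dual luciferase read-out gave fold induction over control, normalized to Renilla.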

[6] = tested on: androgen receptor expression in LNCaP cells; test: AR down-regulation in LNCaP cells, western blot densitometry; format: cell-based, human; conditions: for AR down-regulation (in words): highest concentration (15 μM) tested
[7] = Toxicity monitoring in LAPC-4 xenograft mice; format: in vivo, male SCID mice; conditions: third study; for deaths of mice: 10 mice per group

Chain of human CYP17 (P05093 whole entry): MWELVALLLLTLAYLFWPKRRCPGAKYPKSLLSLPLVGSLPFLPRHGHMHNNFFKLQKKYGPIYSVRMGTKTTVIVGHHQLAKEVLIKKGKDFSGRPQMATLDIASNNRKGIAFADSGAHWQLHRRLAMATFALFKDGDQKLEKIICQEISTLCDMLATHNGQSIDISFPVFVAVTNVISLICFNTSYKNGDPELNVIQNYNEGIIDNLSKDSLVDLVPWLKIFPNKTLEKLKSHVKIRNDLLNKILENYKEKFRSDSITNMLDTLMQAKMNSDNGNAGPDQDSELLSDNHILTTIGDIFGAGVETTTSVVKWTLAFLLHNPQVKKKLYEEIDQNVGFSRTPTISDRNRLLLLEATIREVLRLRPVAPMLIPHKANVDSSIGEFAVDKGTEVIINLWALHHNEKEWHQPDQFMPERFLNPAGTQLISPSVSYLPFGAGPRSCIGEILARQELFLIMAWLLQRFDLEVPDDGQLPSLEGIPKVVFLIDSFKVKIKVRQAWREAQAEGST

**Q.** Which results are given for `C[C@]12CC[C@H](O)CC1=CC[C@@H]1[C@@H]2CC[C@]2(C)C(c3cccnc3)=CC[C@@H]12` [Compound 3, 3β-Hydroxy-17-(3-pyridyl)androsta-5,16-dien]?
**A.** efficacy of oral dosing (in words) (LAPC-4 xenografts): neither compound demonstrated any significant efficacy; effect on AR levels in tumors (in words) ([1]; first study, 0.15 mmol/kg s.c. b.i.d.): no significant effect on AR levels; prostate size/weight (in words) [2]: failed to significantly reduce the size of any of the organs; seminal vesicles size/weight (in words) [2]: failed to significantly reduce the size of any of the organs; testes size/weight (in words) [2]: failed to significantly reduce the size of any of the organs

**Q.** What does the source list for `CC(=O)O[C@H]1CC[C@@]2(C)C(=CC[C@@H]3[C@@H]2CC[C@]2(C)C(c4cccnc4)=CC[C@@H]32)C1` [Compound 4, 3β-Acetoxy-17-(3-pyridyl)androsta-5,16-dien, reference compound]?
**A.** efficacy of oral dosing (in words) (LAPC-4 xenografts): neither compound demonstrated any significant efficacy; seminal vesicles size/weight (in words) [2]: significantly reduced the size of the seminal vesicles

**Q.** What does the source list for `C[C@]12CCC(F)CC1=CC[C@@H]1[C@@H]2CC[C@]2(C)C(n3cnc4ccccc43)=CC[C@@H]12` (stereo partly drawn) [Compound 6, 3ξ-Fluoro-17-(1H-benzimidazol-1-yl)androsta-5,16-dien]?
**A.** pIC50 (human CYP17): 6.82; pEC50 [3]: 6.03; reduction of wild-type AR binding compared to 5 ([3]; ratio of EC50 to that of 5): 2.3 fold; pEC50 [4]: 5.80; binding to the mutant AR compared to 5 (in words) [4]: not significantly different from binding of 5; GI50 (LNCaP cells): 8 µM; pIC50 (LNCaP cells): 5.10; inhibition at 10 µM (LNCaP cells): 85%; GI50 (LAPC-4 cells): 16 µM; pIC50 (LAPC-4 cells): 5.15; AR agonist/antagonist character in transcriptional activation studies [5]: pure AR antagonists; AR down-regulation ([6]; 15 μM, 24 hours): 50%; efficacy versus LAPC-4 xenografts relative to 5 (LAPC-4 xenografts; on equimolar basis): ~ 2 fold; effect on LAPC-4 tumor growth (in words) (LAPC-4 xenografts; third study, 0.15 mmol/kg s.c. once daily): as effective in inhibiting LAPC-4 tumor growth as twice daily administration of 5; effect on AR protein levels in tumors (in words) ([1]; third study, 0.15 mmol/kg s.c., twice daily administration): only a minor and statistically insignificant effect on AR protein levels; changes in mouse weights (in words) [7]: no changes in mouse weights were observed; deaths of mice ([7]; 0.15 mmol/kg s.c. once daily): five mice; deaths of mice ([7]; 0.15 mmol/kg s.c. twice daily): two mice; signs of toxicity at internal examination (in words) ([7]; necropsy): no overt signs toxicity were seen

**Q.** With `C[C@]12CC[C@@H](N=[N+]=[N-])CC1=CC[C@@H]1[C@@H]2CC[C@]2(C)C(n3cnc4ccccc43)=CC[C@@H]12` [Compound 8, 3α-Azido-17-(1H-benzimidazol-1-yl)androsta-5,16-dien] as the molecule, how does the pIC50 (human CYP17) read?
**A.** 6.92

**Q.** And the pEC50 [3]?
**A.** 5.61

**Q.** And the “binding affinity to the wild-type AR compared to 5 (in words)” value [3]?
**A.** greatly reduced

**Q.** What about the pEC50 [4] of the same molecule?
**A.** 5.36

**Q.** What about the “binding to the mutant AR compared to 5 (in words)” value [4] of the same molecule?
**A.** greatly reduced

**Q.** What about the GI50 (LNCaP cells) of the same molecule?
**A.** 7 µM

**Q.** What about the pIC50 (LNCaP cells) of the same molecule?
**A.** 4.80

**Q.** What about the inhibition at 10 µM (LNCaP cells) of the same molecule?
**A.** 60%

**Q.** What about the GI50 (LAPC-4 cells) of the same molecule?
**A.** 19 µM

**Q.** What about the pIC50 (LAPC-4 cells) of the same molecule?
**A.** 4.72

**Q.** What about the “AR agonist/antagonist character in transcriptional activation studies” value [5] of the same molecule?
**A.** pure AR antagonists

**Q.** What about the “AR down-regulation (in words)” value [6] of the same molecule?
**A.** did not cause down-regulation of AR expression

**Q.** For `C[C@]12CC[C@H](OS(N)(=O)=O)CC1=CC[C@@H]1[C@@H]2CC[C@]2(C)C(n3cnc4ccccc43)=CC[C@@H]12` [Compound 9, 3β-O-Sulfamoyl-17-(1H-benzimidazol-1-yl)androsta-5,16-dien], which “effect on LAPC-4 tumor growth, oral (in words)” value (LAPC-4 xenografts; administered orally as described for 5) is on record?
**A.** did not show any significant effect on LAPC-4 tumor growth

**Q.** Which “AR down-regulation (in words)” value [6] does the source give for `C[C@]12CC[C@H](O)CC1=CC[C@@H]1[C@@H]2CC[C@]2(C)C(n3cnc4ccccc43)CC[C@@H]12` (stereo partly drawn) [Compound 10, 3β-Hydroxy-17-(1H-benzimidazol-1-yl)androsta-5-ene] here?
**A.** did not cause down-regulation of AR expression

**Q.** What does the source list for `C[C@]12CC[C@H](O)C[C@@H]1CC[C@@H]1[C@@H]2CC[C@]2(C)C(n3cnc4ccccc43)=CC[C@@H]12` [Compound 15, 3β-Hydroxy-17-(1H-benzimidazol-1-yl)-5α-androsta-16-ene]?
**A.** GI50 (LNCaP cells): 17.6 µM; AR down-regulation (in words) [6]: did not cause down-regulation of AR expression

From PMC3171567 (Steroids, 2011)
